Diaphorase act: counter-screen for diaphorase-based assays: diaphorase activators and chemical reducers | 190,000 tested, 0.005% active | Diaphorase/resazurin coupled assay, resorufin fluorescence, 16 min; stronger effect = higher value; 1 = vehicle wells, 0 = NADH-free wells | activation factor at 20 µM | AID 1229;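 active = diaphorase activity raised at least twofold by the compound at 20 µM; inactive = activation factor below 2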
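Assay system: Purified diaphorase enzyme from Clostridium kluyveri | Amount: Enzyme 0.07 U/mL final | Dosing: Compound 20 µM once, DMSO 1% | Timing: 16 min reaction at room temperature | Detection: Fluorescence, excitation 544 nm and emission 590 nm | Evaluation: Higher resorufin formation from activation or reduction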
L major viab: inhibitors of Leishmania major promastigote growth | inhibition, % at 10 µM | Leishmania major promastigotes, resazurin fluorescence viability | 200,000 tested, 9% active; in the data active = inhibition above about 50%;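 also: promastigotes grown with compound for 44 hours at 28 °C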
PMI act hi M6P: PMI (human) activation, high substrate; P34949; 190,000 tested, 0.34% active; coupled PMI enzyme assay, resazurin fluorescence, 20 min; stronger effect = higher value; 1 = untreated enzyme, 0 = substrate-free blank; AID 1216; activation factor at 20 µM;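 active = activation factor of 2 or more at 20 µM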
Target sequence (P34949 whole entry, looked up): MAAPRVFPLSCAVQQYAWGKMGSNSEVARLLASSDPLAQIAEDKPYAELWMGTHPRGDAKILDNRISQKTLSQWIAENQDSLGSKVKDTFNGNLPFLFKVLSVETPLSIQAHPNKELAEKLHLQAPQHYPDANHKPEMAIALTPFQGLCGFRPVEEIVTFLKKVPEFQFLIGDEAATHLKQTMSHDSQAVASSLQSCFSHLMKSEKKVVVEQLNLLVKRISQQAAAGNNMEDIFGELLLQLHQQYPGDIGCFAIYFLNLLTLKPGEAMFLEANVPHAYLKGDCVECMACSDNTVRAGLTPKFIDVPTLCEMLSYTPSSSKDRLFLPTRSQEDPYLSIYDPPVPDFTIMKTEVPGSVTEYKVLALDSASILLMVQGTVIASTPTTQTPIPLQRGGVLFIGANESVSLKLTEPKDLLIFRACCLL
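Material: human phosphomannose isomerase with PGI, G6PDH, diaphorase coupling enzymes / Reagent: Man-6-P substrate 1.0 mM / Dosing: single compound dose of 20 µM, 1% DMSO final / Incubation: enzyme reaction with compound 20 min at room temperature / Signal: resorufin fluorescence (Ex 544/Em 590 nm) from resazurin via diaphorase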
WT yeast gro inh: growth inhibition of WT yeast, mitochondrial fusion screen; mitochondrial fusion phenotypic screen, WT strain; 190,000 tested, 2.1% active; inhibition, % at 10 µM; in the data active = inhibition above about 58%; tested in S. cerevisiae
PMI activator: activators of human phosphomannose isomerase; P34949; purified human PMI, coupled resazurin fluorescence, 20 min; stronger effect = higher value; 1 = vehicle control, 0 substrate-free wells; activation factor at 20 µM; 190,000 tested, 0.005% active;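 active = activation factor of 2 or more at 20 µM, relative to plate controls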
Active calls of the source: *; . = no result given. A selection: hits, their analogues and other compounds. The true share with any hit is near 10%.

SMILES	Diaphorase act	L major viab	PMI act hi M6P	WT yeast gro inh	PMI activator
O=C(CN(C1CCCCC1)C1CCCCC1)N1CCc2ccccc2C1	0.8	64*	0.9	53	0.8
CC1(C)Cc2c(sc3nc(SCC(=O)NCc4ccco4)n(-c4ccccc4)c(=O)c23)CS1	0.9	53*	1	3	0.9
O=S(=O)(c1ccc(Cl)s1)N1CCCc2cccc(O)c21	0.8	-4	0.9	-18	0.9
O=C1CCc2ccc(OCCCCN3CCN(c4cccc(Cl)c4Cl)CC3)cc2N1	0.8	.	1	84*	0.9
C/C(=N\OC(=O)c1ccc(C)cc1)c1c(C)nc2cc(C)ccn12	1	-1	1	-2	1.1
O=C(N/C=N/O)C1=NOC(CNc2ncc(C(F)(F)F)cc2Cl)C1 (stereo not given)	0.9	99*	1	-17	1
O=C(NC(=S)N1CCN(c2ccc(C(F)(F)F)cc2[N+](=O)[O-])CC1)c1cccs1	0.9	34	1	59	0.9
Cc1nc2ncnn2c(N2CCCC(C(=O)Nc3ccc4c(c3)CCC4)C2)c1C (stereo not given)	0.9	9	1	-3	1.1
O=C(O)/C=C/c1ccc(OCc2cccc(F)c2)cc1	0.9	-5	0.9	-22	1
COC(=O)c1cc(=O)n(CCc2ccccc2)c(=Nc2ccc(F)cc2)s1	0.8	90*	0.8	7	0.8
S=C(Nc1cccc2ccccc12)NC1CCCCC1	0.8	99*	0.5	75*	1
COc1ccc(NC(=O)CN(C)Cc2c(F)cccc2Cl)cc1S(=O)(=O)N1CCCCC1	0.9	12	0.9	34	0.9
CCc1ccc2c(Cl)c(C(=O)N/N=C/c3c[nH]c4ccccc34)sc2c1	0.7	42	0.8	40	0.8
CC1CN(CC(=O)N2CCc3[nH]c4ccccc4c3C2)CC(C)O1 (stereo not given)	0.9	-4	0.8	-13	1.1
CC1CCN(S(=O)(=O)c2ccc(N/N=C(/C#N)C(N)=O)cc2)CC1	0.9	0	1	78*	0.9
Cc1ccc(-n2c(SCC(=O)N3CCCc4ccccc43)nnc2-c2cccnc2)c(C)c1	0.9	59*	0.9	-5	0.8
O=C(NCc1ccccc1)c1ccc(S(=O)(=O)N2CCCC2)cc1	1	2	1	.	1
COc1ccc(N2CCN(C(CNC(=O)c3ccco3)c3cccnc3)CC2)cc1 (stereo not given)	0.9	46	0.9	.	0.9
O=C(N/N=C/c1ccccn1)c1ccc(NC(=O)c2cccc([N+](=O)[O-])c2)cc1	1.1	25	1.3	2	1.6
COC(=O)[C@@]1(Cc2ccc(F)cc2)[C@H]2c3cc(C(=O)N(C)C)n(Cc4ccc(OC(F)(F)F)cc4)c3C[C@H]2CN1C(=O)c1ccccc1	0.8	83*	0.9	30	0.9
COc1ccccc1NC(=S)N(Cc1cccnc1)Cc1ccccc1Cl	0.8	77*	1	26	1
O=C1c2cccc([N+](=O)[O-])c2C(=O)N1CCO	0.8	4	1	-8	1
CCNC(=S)N(Cc1cc2cccc(C)c2[nH]c1=O)C1CCCC1	0.8	97*	1	-1	0.9
Clc1ccc(-c2nnc(NCc3ccccc3)c3ccccc23)cc1	0.9	44	1	73*	0.9
COc1cccc(-c2nnc(NC(=O)C3CCCCC3)o2)c1	0.8	66*	0.9	3	0.9
SMILES	Diaphorase act	L major viab	PMI act hi M6P	WT yeast gro inh	PMI activator
Cc1cc(C)n(C(=O)/C(C#N)=N/Nc2cc(Cl)cc(Cl)c2)n1	0.9	-5	1	85*	1.1
COc1ccc(/C=N/N2CCN(c3ccncc3S(=O)(=O)N3CCCCC3)CC2)cc1	0.9	36	0.9	-4	0.8
O=C(Cc1ccccc1)N[C@@H](Cc1ccccc1)c1nc2ccccc2[nH]1	0.9	-7	0.9	1	1
COc1cccc(CC(NC(C)=O)C(=O)NC2CCN(S(=O)(=O)c3ccc(NC(C)=O)cc3)CC2)c1 (stereo not given)	0.9	-6	0.9	-22	0.9
O=C(CSc1nnc(-c2cccnc2)n1-c1ccc(SC(F)F)cc1)N1CCCc2ccccc21	0.9	88*	1	-16	1
COc1cc(Cl)c(C)cc1NC(=O)c1cc(S(=O)(=O)N(C)C)ccc1N1CCCC1	0.8	4	0.9	29	0.9
C=CCn1c(-c2ccc(N)cc2)nc2ccccc21	0.9	24	1	7	1

High-throughput results (PubChem)
